In data set [1] the target is T1, Mu-type opioid receptor (Mus musculus, UniProt P42866). Kind of data set: Binding affinity to mouse mu opioid receptor expressed in CHO cell membrane assessed as inhibition constant incubated for 1.5 hrs by competitive radioligand binding assay. The class given is cell membranes.
Data set [2] addresses Kappa-type opioid receptor (Mus musculus, UniProt P33534). Kind of data set: Binding affinity to mouse kappa opioid receptor expressed in CHO cell membrane assessed as inhibition constant incubated for 1.5 hrs by competitive radioligand binding assay. The class given is cell membranes.
The species entered for data set [3] is Mus musculus. The experiment in a line: Selectivity ratio, ratio of Ki for binding affinity to mouse kappa opioid receptor expressed in CHO cell membrane to Ki for binding affinity to mouse mu opioid receptor expressed in CHO cell membrane.
The target of data set [4] is T1, Mu-type opioid receptor. Kind of data set: Binding affinity to mouse mu opioid receptor expressed in CHO cell membrane assessed as [35S]GTPgammaS binding incubated for 1.5 hrs by liquid scintillation counter analysis. Type of data set: cell membranes. Summed up: (§1)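 MOR [35S]GTPγS functional assay in MOR-CHO membranes (Bmax about 2.5–4 pmol/mg). Efficacy is expressed as % of the maximal stimulation by full agonist DAMGO.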
Background: GTPγS resists hydrolysis and so accumulates on activated G proteins.

The target in data set [5] is Mu-type opioid receptor (Mus musculus) (UniProt P42866). The experiment in a line: Binding affinity to mouse mu opioid receptor expressed in CHO cell membrane assessed as stimulation of [35S]-GTPgammaS binding by measuring maximal efficacy incubated for 1.5 hrs by scintillation spectroscopy analysis relative DAMGO. The class given is cell membranes. Summed up:
as §1

Data set [6] has as its target Kappa-type opioid receptor (Mus musculus) (UniProt P33534). The experiment in a line: Binding affinity to mouse kappa opioid receptor expressed in CHO cell membrane assessed as stimulation of [35S]-GTPgammaS binding by measuring maximal efficacy incubated for 1.5 hrs by scintillation spectroscopy analysis relative U50488H. Particulars: filed as modulator. Type of data set: cell membranes. In short, it runs like this:
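KOR [35S]GTPγS functional assay in KOR-expressing CHO membranes. Efficacy is expressed as % of the maximal stimulation by full agonist U50,488H, with EC50 also determined. Mean of at least three independent experiments.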

Data set [7] shares this target. Kind of data set: Binding affinity to mouse kappa opioid receptor expressed in CHO cell membrane assessed as stimulation of [35S]-GTPgammaS binding by measuring maximal efficacy incubated for 1.5 hrs by scintillation spectroscopy analysis relative SNC80. The class given is cell membranes.
Data set [8] relates to Mus musculus. Kind of data set: Antinociceptive activity in Swiss Webster mouse assessed as inhibition of morphine induced latency to tail withdrawal at 10 mg/kg, sc preincubated for 5 mins followed by morphine addition and measured after 20 mins by warm water tail immersion assay. The class given is functional, organism-based. Particulars: time 25.0 min. Summed up: (§2)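 Male Swiss-Webster mice (n = 5). Compound is given s.c. at time 0 (10 mg/kg in the single-dose screen, a dose range for AD50), and morphine 10 mg/kg follows 5 min later. Tail flick is tested in 56 ± 0.1 °C water 20 min after morphine and scored as % MPE. Saline and morphine alone are the controls.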

Data set [9] deals with Mus musculus. The experiment in a line: Antinociceptive activity in sc dosed Swiss Webster mouse assessed as inhibition of morphine induced latency to tail withdrawal preincubated for 5 mins followed by morphine addition and measured after 20 mins by warm water tail immersion assay. As to conditions: 25 min. The class given is functional. Summed up:
as §2

Data set [10] has as its target Mu-type opioid receptor (Mus musculus) (UniProt P42866). Kind of data set: Agonist activity at mouse mu opioid receptor expressed in CHO cells co-expressing Gqi5 assessed as increase in intracellular calcium level incubated for 15 mins by Calcium flux assay. Type of data set: functional, cell-based. In short, it runs like this: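 MOR-CHO cells transiently transfected with Gqi5 (4 h at 37 °C, 5% CO2), replated and used 48 h post-transfection. Cells are loaded with fluo-4 AM plus probenecid in HBSS–HEPES buffer for 45 min, then exposed to compound for 15 min (agonist mode 0.3 nM to 3 μM). For antagonist mode DAMGO is then added. Fluorescence (RFU) is read for 90 s and peak values are taken. IC50 comes from non-linear regression. Triplicates, at least four experiments.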
In general terms: A change in cytosolic calcium serves as a functional read-out for many receptors and channels.

In data set [11] the target is T1, Mu-type opioid receptor. Kind of data set: Antagonist activity at mouse mu opioid receptor expressed in CHO cells co-expressing Gqi5 assessed as inhibition of DAMGO induced increase in intracellular calcium flux incubated for 15 mins by Calcium flux assay. Type of data set: functional, cell-based. In short, it runs like this:
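MOR-CHO cells transiently transfected with Gqi5 (4 h at 37 °C, 5% CO2), replated and used 48 h post-transfection. For antagonist mode DAMGO is then added. Fluorescence (RFU) is read for 90 s and peak values are taken. IC50 comes from non-linear regression. Triplicates, at least four experiments.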

The nature of data set [12]: Protein binding in human plasma at 10 uM and measured upto 24 hrs by equilibrium dialysis based MS analysis. Type of data set: ADME, cell-free. On the technique in general: Equilibrium dialysis compares concentrations on both sides of a semipermeable membrane.
A short description of data set [13]: Protein binding in rat plasma at 10 uM and measured upto 24 hrs by equilibrium dialysis based MS analysis. The class given is ADME, cell-free.
In data set [14] the target is Voltage-gated inwardly rectifying potassium channel KCNH2 (Homo sapiens, UniProt Q12809). Kind of data set: Inhibition of human ERG expressed in CHO-K1 cells with holding potential of -80 mV by automated patch clamp assay. Particulars: CHO-K1 cells expressing human ERG.
Data set [15] can be described thus: Efflux ratio of apparent permeability in human Caco-2 cells. The class given is ADME, cell-based.
Data set [16] in a line: Metabolic stability in human liver microsomes assessed as half life. The class given is ADME, Microsome. Summed up:
(§3)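 Human or rat liver microsomal stability, run by a contract lab. Half-life and hepatic CLint are reported.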

The nature of data set [17]: Metabolic stability in rat liver microsomes assessed as half life. The class given is ADME, Microsome. Summed up: as §3
The subject of data set [18] is Mus musculus. The experiment in a line: Effect of compound on chronic morphine pelleted Swiss Webster mouse model assessed as decrease in wet-dog shake symptom at 10 to 80 mg/kg, sc and measured for 20 mins by withdrawal assay. The class given is functional, organism-based. As to conditions: dose 10-80 mg/kg. Summed up:
(§4)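 Male Swiss-Webster mice made dependent with chronic morphine pellets. Compound is injected and wet-dog shakes, paw tremors and jumps are counted over 20 min after each injection.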

Data set [19] deals with Mus musculus. The experiment in a line: Effect of compound on chronic morphine pelleted Swiss Webster mouse model assessed as decrease in jump symptom at 40 mg/kg, sc and measured for 20 mins by withdrawal assay. Type of data set: functional, organism-based. In short, it runs like this:
as §4

Data set [20] has as its system Mus musculus. The experiment in a line: Effect of compound on chronic morphine pelleted Swiss Webster mouse model assessed as decrease in paw tremors symptom at 10 to 80 mg/kg, sc and measured for 20 mins by withdrawal assay. Type of data set: functional, organism-based. Particulars: dose 10-80 mg/kg. In short, it runs like this: as §4

Activity calls are given as the source filed them. The rule behind the calls is not given here. Bounds are passed on as bounds.

As to `Cc1cc2cccc(C(=O)N[C@H]3CC[C@@]4(O)[C@H]5Cc6ccc(O)c7c6[C@@]4(CCN5CC4CC4)[C@H]3O7)c2[nH]1.Cl`, the results for the Ki (on Mu-type opioid receptor [1]; in data set [2]) were 0.59 nM and 2.1 nM, respectively. In addition, the Ratio Ki in the data set listed under Mus musculus [3] was 3.6. Moreover, the EC50 (as a rule, the concentration that produces a half-maximal response) on Mu-type opioid receptor [4] worked out at 3.86 nM. In addition, the Emax (commonly the greatest response seen or fitted, relative to the assay's reference) came to 12% in [5], 73.9% in [6] and 26.7% in data set [7]. For the same molecule, the outcome in the data set with Mus musculus [8], with Mus musculus [19] and with Mus musculus [20] was Active. Further, the ED50 (in general, the dose at which the effect has come halfway, by size or by number of responders) in the data set on Mus musculus [9] stood at 10.6 mg/kg. In addition, the result (in data set [10]; in the data set with Mus musculus [18]) was inactive. The IC50 (commonly the concentration that gives 50% inhibition) at Mu-type opioid receptor [11] came out at 87.5 nM; in data set [14], 0.14 nM. Also, the figures for the PPB in data set [12] and in data set [13] were 99% and 96%, respectively. Also, the Ratio in data set [15] is given as 2.2. The t1/2 in [16] and in data set [17] was greater than 1 h in each case.

These data come from ChEMBL document CHEMBL5316274 (J Med Chem, 2023).
